This note sets out measurements from ChEMBL document CHEMBL3102806, “1,2,4-Triazole/oxime hybrids as new strategy for nitric oxide donors: Synthesis, anti-inflammatory, ulceroginicity and antiproliferative activities” (Eur J Med Chem, 2014).

Data set [1] is described as follows: Induction of nitric oxide release in phosphate buffer at 10^-4 M at pH 7.4 after 3 hrs by Griess colorimetric method in presence of N-acetylcysteine. It is filed as physicochemical. As to conditions: pH 7.4, 3 h, 100 µM. The essentials:
(§1)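 Final drug concentration 10^-4 M, added from DMF into 1:1 50 mM phosphate buffer (pH 7.4)/MeOH containing 5 × 10^-4 M N-acetylcysteine, at 37 °C. Nitrite read with Griess reagent after 10 min at room temperature, absorbance at 546 nm. Calibration with sodium nitrite standards (10–80 nmol/ml). Reported as mol NO per mol, n = 4 reaction mixtures.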
A general note: The Griess reaction detects nitrite, a stable product of nitric oxide.

Data set [2] can be described thus: Growth inhibition of human OVCAR5 cells assessed as cell growth at 10^-5 M after 48 hrs by sulforhodamine B assay relative to control. Conditions: OVCAR-5, 48 h, read-out: Activity. It counts as functional. In a few lines:
(§2)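 NCI primary screen, one-dose format across about 60 human tumour cell lines. Single addition at 10^-5 M with 48 h incubation; SRB protein-binding dye end point read spectrophotometrically. Reported as percent growth of treated cells versus untreated controls.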
(Sulforhodamine B stains cellular protein and so reports cell mass.)

Data set [3] has as its system Malme-3M. The experiment in a line: Growth inhibition of human MALME-3M cells assessed as cell growth at 10^-5 M after 48 hrs by sulforhodamine B assay relative to control. As to conditions: read-out: Activity. It is filed as functional. The essentials:
as §2

A short description of data set [4]: Induction of nitric oxide release in phosphate buffer at 10^-4 M at pH 7.4 after 1 hr by Griess colorimetric method in presence of N-acetylcysteine. It counts as physicochemical. As to conditions: pH 7.4, 1 h, 100 µM. In a few lines:
as §1

Data set [5] concerns CCRF-CEM. The experiment in a line: Growth inhibition of human CCRF-CEM cells assessed as cell growth at 10^-5 M after 48 hrs by sulforhodamine B assay relative to control. It counts as functional. As to conditions: read-out: Activity. In a few lines: (§3)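 NCI ~60 human tumour cell line screen. Single concentration of 10^-5 M added to cultures for 48 h. End point by sulforhodamine B protein staining read spectrophotometrically. Percent growth relative to untreated control cells.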

Data set [6] has as its system A549. The experiment in a line: Growth inhibition of human A549/ATCC cells assessed as cell growth at 10^-5 M after 48 hrs by sulforhodamine B assay relative to control. It counts as functional. As to conditions: A549, 48 h, read-out: Activity. In a few lines:
as §3

A short description of data set [7]: Induction of nitric oxide release in phosphate buffer at 10^-4 M at pH 7.4 after 2 hrs by Griess colorimetric method in presence of N-acetylcysteine. As to conditions: pH 7.4, 2 h, 100 µM. It is filed as physicochemical. In a few lines:
as §1

Data set [8] relates to OVCAR-8. The experiment in a line: Growth inhibition of human OVCAR8 cells assessed as cell growth at 10^-5 M after 48 hrs by sulforhodamine B assay relative to control. It is filed as functional. As to conditions: OVCAR-8, 48 h, read-out: Activity. In a few lines: as §2
Data set [9] concerns SK-MEL-5. The experiment in a line: Growth inhibition of human SK-MEL-5 cells assessed as cell growth at 10^-5 M after 48 hrs by sulforhodamine B assay relative to control. It is filed as functional. As to conditions: SK-MEL-5, 48 h, read-out: Activity. The essentials: (§4)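 NCI primary screen across about 60 human tumour cell lines. Single dose of 10^-5 M, cultures incubated 48 h, end point by sulforhodamine B protein staining read spectrophotometrically. Results are given as percent growth of treated cells relative to untreated control cells.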

Data set [10] concerns SK-MEL-2. The experiment in a line: Growth inhibition of human SK-MEL-2 cells assessed as cell growth at 10^-5 M after 48 hrs by sulforhodamine B assay relative to control. It is filed as functional. Conditions: SK-MEL-2, 48 h, read-out: Activity. In a few lines: as §4
The test system of data set [11] is Rattus norvegicus. The experiment in a line: Ulcerogenic activity in albino rat carrageenan-induced paw edema model assessed as ulcer index at 0.28 mmol/kg, po (reference value: 0.60 +/- 0.05). It counts as toxicity, organism-based. As to conditions: in vivo. In a few lines:
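Rats given the compound orally at 0.28 mmol/kg, suspended in 0.5% aqueous CMC; vehicle-only control, n = 4 per group. Gastric ulcers graded by area: I (<1 mm²), II (1–3 mm²), III (>3 mm²). Ulcer index = 1×(level I count) + 2×(level II) + 3×(level III). Mean ± SEM, one-way ANOVA versus control.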
A general note: The carrageenan paw model is a standard test of acute inflammation.

The test system of data set [12] is OVCAR-3. The experiment in a line: Growth inhibition of human OVCAR3 cells assessed as cell growth at 10^-5 M after 48 hrs by sulforhodamine B assay relative to control. As to conditions: OVCAR-3, 48 h, read-out: Activity. It is filed as functional. In a few lines:
as §2

Data set [13] has as its system SF-268. The experiment in a line: Growth inhibition of human SF268 cells assessed as cell growth at 10^-5 M after 48 hrs by sulforhodamine B assay relative to control. It is filed as functional. As to conditions: SF-268, 48 h, read-out: Activity. The essentials:
as §2

For data set [14], the system named is SW-620. The experiment in a line: Growth inhibition of human SW620 cells assessed as cell growth at 10^-5 M after 48 hrs by sulforhodamine B assay relative to control. It counts as functional. Conditions: SW-620, 48 h, read-out: Activity. In a few lines:
as §4

Data set [15] concerns HT-29. The experiment in a line: Growth inhibition of human HT-29 cells assessed as cell growth at 10^-5 M after 48 hrs by sulforhodamine B assay relative to control. It counts as functional. Conditions: HT-29, 48 h, read-out: Activity. In a few lines: as §3
Data set [16] has as its system U-251. The experiment in a line: Growth inhibition of human U251 cells assessed as cell growth at 10^-5 M after 48 hrs by sulforhodamine B assay relative to control. It is filed as functional. Conditions: U-251, 48 h, read-out: Activity. In a few lines: as §4
Data set [17] deals with HL-60(TB). The experiment in a line: Growth inhibition of human HL-60(TB) cells assessed as cell growth at 10^-5 M after 48 hrs by sulforhodamine B assay relative to control. It is filed as functional. Conditions: HL-60, 48 h, read-out: Activity. In a few lines: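 NCI primary screen across about 60 human tumour cell lines. Single dose of 10^-5 M, 48 h incubation, sulforhodamine B protein-dye end point read spectrophotometrically. Reported as percent growth of treated cells versus untreated control cells.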

Data set [18] relates to LOX IMVI. The experiment in a line: Growth inhibition of human LOXIMVI cells assessed as cell growth at 10^-5 M after 48 hrs by sulforhodamine B assay relative to control. It counts as functional. As to conditions: read-out: Activity. In a few lines:
as §2

The test system of data set [19] is NCI-H322M. The experiment in a line: Growth inhibition of human NCI-H322M cells assessed as cell growth at 10^-5 M after 48 hrs by sulforhodamine B assay relative to control. It is filed as functional. As to conditions: read-out: Activity. The essentials:
as §2

Data set [20] deals with Rattus norvegicus. The experiment in a line: Antiinflammatory activity in albino rat assessed as inhibition of carrageenan-induced paw edema at 0.28 mmol/kg, po administered 30 mins prior to carrageenan-challenge measured after 5 hrs relative to control. It is filed as functional. In a few lines: (§5)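 Male albino rats in groups of four were fasted 24 h with water allowed. Dosing was oral at 0.28 mmol/kg, suspended in 0.5% w/v CMC; controls got CMC alone. After 30 min, 0.1 ml of 1% carrageenan in saline went subplantar into the right hind paw and saline into the left. Paw thickness was read by caliper before and at 1–5 h. % inhibition = [(VR−VL)control−(VR−VL)treated]/(VR−VL)control ×100. Mean ± SEM, n = 4, one-way ANOVA vs control.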

The subject of data set [21] is 786-0. The experiment in a line: Growth inhibition of human 786-0 cells assessed as cell growth at 10^-5 M after 48 hrs by sulforhodamine B assay relative to control. It counts as functional. Conditions: 786-0, 48 h, read-out: Activity. In a few lines:
as §3

Data set [22] concerns MDA-MB-468. The experiment in a line: Growth inhibition of human MDA-MB-468 cells assessed as cell growth at 10^-5 M after 48 hrs by sulforhodamine B assay relative to control. It counts as functional. Conditions: MDA-MB-468, 48 h, read-out: Activity. In a few lines:
as §2

Data set [23] relates to Rattus norvegicus. The experiment in a line: Antiinflammatory activity in albino rat assessed as inhibition of carrageenan-induced paw edema at 0.28 mmol/kg, po administered 30 mins prior to carrageenan-challenge measured after 2 hrs relative to control. It is filed as functional. The essentials:
as §5

Data set [24] concerns CAKI-1. The experiment in a line: Growth inhibition of human CAKI-1 cells assessed as cell growth at 10^-5 M after 48 hrs by sulforhodamine B assay relative to control. It counts as functional. Conditions: CAKI-1, 48 h, read-out: Activity. In a few lines: as §3

As a reminder, the inhibition in vivo is the percentage by which the read-out fell short of the control. Turning to `C/C(=N\O)c1ccc(NC(=O)CSc2nnc(-c3ccccc3)n2-c2ccccc2)cc1`, the Activity is on record as 0.2 mol/mol in data set [1], 0.11 mol/mol in data set [4] and 0.15 mol/mol in [7]. Moreover, the growth at 10 µM in [2] was found to be 84.7%; in [3] it was 91.8%; in data set [5] it was 92%; in data set [6], 81.9%; in data set [8], 90.8%; in data set [9], 94.5%. Also, the growth at 10 µM worked out at 97.7% in [10]; 87.3% in [12]; 92.2% in data set [13]; 99.8% in data set [14]; 73.3% in data set [15]; 63.6% in data set [16]. Besides, the growth at 10 µM amounted to 90.4% in data set [17]; 82.9% in data set [18]; 66.7% in data set [19]; 92.7% in data set [21]; 90.4% in data set [22]; 99.9% in data set [24]. Moreover, the UI in [11] amounted to 0.95. Also, the inhibition in vivo at 280 µmol/kg in data set [20] is 66%; in data set [23], 52%.

Turning to `COc1ccc(-c2nnc(SCC(=O)Nc3ccc(/C(C)=N/O)cc3)n2-c2ccccc2)cc1OC`, the Activity in [1] stood at 0.23 mol/mol; in [4], 0.15 mol/mol; in [7], 0.2 mol/mol. The growth at 10 µM was found to be 97% in data set [2]; 61.8% in [3]; 98.5% in [5]; 70.7% in [6]; 42.8% in [8]; 94.6% in data set [9]. The growth at 10 µM in data set [10] was 57.6%; in data set [12] it was 82%; in [13] it was 30.6%; in data set [14] it was 115%; in data set [15] it was 91.2%; in data set [16] it was 34.4%. Further, the growth at 10 µM in data set [17] amounted to 77.3%; in data set [18], 80.1%; in data set [19], 75.7%; in [21] it was 64.5%; in [22], 78.5%; in [24], 87.4%. Also, the UI in [11] is 1.11. The inhibition in vivo at 280 µmol/kg turned out to be 76% in data set [20] and 63% in data set [23].
